Most compounds without a hit are left out; they make up all but 3.5% or so of the library.
RGS4 act: RGS4 potentiation or activation. B-score at 10 µM. actives 0.92% (n = 310,000). HEK293 M3R/inducible RGS4, carbachol calcium flux Fluo4; hits give low values;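 active means B-score of the integrated calcium signal more than 4 SD below the library mean, with starting fluorescence not abnormally high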;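 further: negative B-score means reduced calcium response which marks RGS4 activation or potentiation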
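Detection: kinetic calcium fluorescence imaging with Fluo4-AM dye, 2 µM / Material: HEK293 cells with stable M3R and inducible RGS4 / Schedule: recording 10 s baseline at 1 Hz, 100 s post-agonist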
RGS4 block: inhibitors of human RGS4; P49798; HEK293 M3R/RGS4 inducible, Fluo-4 calcium flux; hits give high values; triggered by carbachol at its EC20; B-score at 10 µM; actives 0.45% (n = 310,000);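 active means B-score, a plate-corrected calcium signal, over three deviations above library mean, with baseline fluorescence within five deviations of library mean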;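 further: RGS4 expression induced by doxycycline in cells with stable M3 receptor; B-score is computed from the integrated fluorescence ratio over baseline after carbachol; higher B-score means a larger calcium signal and so more RGS4 inhibition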
Target sequence (P49798 whole entry, looked up): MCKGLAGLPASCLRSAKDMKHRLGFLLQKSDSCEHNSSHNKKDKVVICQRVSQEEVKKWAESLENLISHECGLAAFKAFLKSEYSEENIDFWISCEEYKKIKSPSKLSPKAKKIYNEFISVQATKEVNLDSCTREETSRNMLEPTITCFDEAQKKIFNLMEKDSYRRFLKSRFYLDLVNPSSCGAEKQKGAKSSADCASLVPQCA
MrgX1 allo act: allosterically activates human MrgX1 receptor signaling. Q96LB2. actives 0.63% (n = 310,000). AID 588675. MrgX1-HEK293, Fluo-4 calcium flux, FDSS; hits give high values. B-score at 10 µM;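 active means plate-corrected calcium response at least 3 library SD above typical, normal starting fluorescence, not activating the receptor alone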;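 further: compound read alongside a low EC10 to EC30 dose of BAM8-22 agonist; peak minus trough fluorescence over baseline measured at the second addition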
Target sequence (Q96LB2 whole entry, looked up): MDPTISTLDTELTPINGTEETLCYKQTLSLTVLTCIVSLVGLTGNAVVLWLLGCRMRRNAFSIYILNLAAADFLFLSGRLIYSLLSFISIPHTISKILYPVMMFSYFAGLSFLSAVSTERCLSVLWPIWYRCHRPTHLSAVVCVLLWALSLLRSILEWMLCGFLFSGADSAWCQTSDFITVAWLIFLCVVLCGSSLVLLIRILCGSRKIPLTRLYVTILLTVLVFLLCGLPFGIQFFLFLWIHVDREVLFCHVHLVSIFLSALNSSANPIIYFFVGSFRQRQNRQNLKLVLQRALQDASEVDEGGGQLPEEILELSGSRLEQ
MrgX1 agonist: activates human MrgX1 receptor signaling; Q96LB2; MrgX1-HEK293 cells, Fluo-4 calcium fluorescence, agonist mode; hits give high values; B-score at 10 µM; actives 0.44% (n = 310,000); AID 588627;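 active means calcium response B-score plate-corrected fluorescence ratio at least 3 library SD, with starting fluorescence B-score inside 5 SD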
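Material: MrgX1-expressing HEK293 cells; input: 15,000 cells per well; doses: test compound given as first of three sequential additions; schedule: overnight plating before 1 h dye loading; technique: Fluo-4 NW calcium-flux fluorescence, kinetic read; evaluation: baseline-normalised fluorescence change ratio, B-scored; control set: plate-wise positive and negative controls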
MrgX1 antag: blocks BAM8-22 activation of human MrgX1 receptor. B-score at 10 µM. Q96LB2. actives 1.3% (n = 310,000). MRGX1-HEK293 calcium flux, Fluo-4, BAM8-22 antagonism; hits give low values;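 active means calcium-response B-score plate-corrected more than 3 library SD below zero, starting fluorescence within 5 deviations, no agonist response on first addition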;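 further: peak minus trough fluorescence over baseline after final BAM8-22 challenge near maximal dose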
Active calls of the source: *; i = inactive; · = no result given.

SMILES	RGS4 act	RGS4 block	MrgX1 allo act	MrgX1 agonist	MrgX1 antag
CC(C)C(c1nnnn1Cc1ccc(F)cc1)N1CCN(Cc2ccc3c(c2)OCO3)CC1 (stereo not drawn)	-7.2*	i	i	i	i
Cc1c(O)ccc2cc(S(=O)(=O)c3ccccc3)c(=O)oc12	-7.8*	i	i	i	i
O=C(O)c1cccc(NC(=O)c2cccc(S(=O)(=O)N3CCc4ccccc4C3)c2)c1	i	i	i	i	i
CCNC(=S)N(Cc1cc2cc(C)c(C)cc2[nH]c1=O)C1CCCC1	i	i	i	i	i
COc1ccc(C(=O)N/N=C/c2c(CO)cnc(C)c2O)cc1	i	i	i	i	i
CC(=O)NCc1ccc(S(=O)(=O)NC(C)CCc2ccccc2)cc1 (stereo not drawn)	i	i	i	i	i
CN1C2CCC1/C(=C/c1cccn1C)C(=O)/C2=C\c1cccn1C	i	i	i	i	i
COc1cc(/C=C2/SC(=S)N(c3c(C)n(C)n(-c4ccccc4)c3=O)C2=O)ccc1O	i	i	i	36*	i
CCCCOc1ccc(C(=O)N2CCN(c3ncccn3)CC2)cc1	i	i	i	i	i
Cc1cc(/C=C2/C(=N)N3C(=NC2=O)SN=C3S(C)(=O)=O)c(C)n1-c1ccc(F)cc1	i	i	18*	i	i
COc1ccccc1C(CNC(=O)c1cccc(S(=O)(=O)Nc2ccc(C)cc2)c1)N1CCCC1 (stereo not drawn)	i	i	i	i	i
COc1cccc(/C=N/Nc2snc(SC)c2C#N)c1O	i	i	i	i	-5.4*
c1ccc(CN2CCN(CCOCCOc3ccc4c(c3)CCC4)CC2)cc1	i	i	i	i	-5.6*
C(C#CCCCCCCCCC[n+]1ccccc1)#CCCCCCCCCC[n+]1ccccc1	-12*	i	i	i	i
CCCCCCCCCCCCOC(=O)C[N+](C)(C)C	-8.9*	i	i	i	i
CCC1(C)Cc2ccccc2-c2nc(NN)[nH]c(=O)c21 (stereo not drawn)	i	i	i	i	i
O=C(Nc1cc(Sc2ccccn2)cc([N+](=O)[O-])c1)c1ccc(Cl)cc1	-8*	i	i	i	-6.1*
OC(CNC1CCCC1)COc1ccc(-c2ccccc2)cc1 (stereo not drawn)	i	i	i	i	i
CN(CCC#N)C(=O)COC(=O)/C=C/c1ccc2c(c1)OCO2	i	i	i	i	-6*
N#Cc1ccc(NC(=O)CN2C(=O)NC3(CCCC3)C2=O)cc1	i	i	i	i	i
Cc1cccc(NC(=O)c2sc3nc(-c4ccccc4)cn3c2C)n1	i	i	i	i	i
Cc1ccc(NC(=O)CC(O)(C(F)(F)F)C(F)(F)F)cc1	i	i	i	48*	i
CNC(=O)Nc1cc(C(F)(F)F)cc(C(F)(F)F)c1	i	i	i	i	i
COc1ccc(C(=O)COC(=O)c2cc(S(=O)(=O)NCc3ccccc3)ccc2O)cc1	i	i	i	26*	i
O=C(c1cc([N+](=O)[O-])ccc1N1CCOCC1)N1CCN(S(=O)(=O)c2cc(Cl)ccc2Cl)CC1	i	i	i	i	i
SMILES	RGS4 act	RGS4 block	MrgX1 allo act	MrgX1 agonist	MrgX1 antag
CCn1c(=O)c(C(=O)CN2CCN(S(=O)(=O)c3ccc(C)cc3C)CC2)c(N)n(Cc2ccccc2)c1=O	i	i	i	i	i
COc1ccc([N+](=O)[O-])c(S(=O)(=O)c2ccccc2)n1	i	i	i	i	-6.2*
COc1cccc2c1cc1c(=O)n(CC(=O)N3CCC(C)CC3)nc(C)n12	i	i	i	i	i
CSc1c(C#N)c(N)nc2sc(C(=O)c3ccc(Cl)c(Cl)c3)c(N)c12	i	i	i	i	-5.2*
CCC(C)Sc1cccc(-c2nc3ccc(C)cn3c2NCc2ccccc2)c1 (stereo not drawn)	-7.6*	i	i	i	i
Cc1nc2ccccc2c(-c2ccccc2)c1CC(=O)O	i	i	i	i	i
CCc1cccc(NC(=O)C2CCN(S(=O)(=O)c3ccc4c(c3)NC(=O)CO4)CC2)c1	i	i	i	i	i
COc1ccc(-c2csc(NC(=O)CN3C(=O)C4CC=CCC4C3=O)n2)cc1OC (stereo not drawn)	i	i	i	48*	i
O=C(NCCN1CCCC1)c1ccc2c(c1)N(Cc1ccccc1)C(=O)c1ccccc1S2(=O)=O	i	i	i	i	i
CS(=O)(=O)N(Cc1nc(-c2ccc(F)cc2)no1)c1ccccc1Cl	·	·	i	i	i
CCCC[n+]1c2ccccc2cc2ccccc21	i	i	i	32*	i
CC(=O)N/N=C/c1ccc(OCCOc2ccc(Br)cc2)cc1	i	i	i	i	i
O=C(Nc1cccc(/C=C/c2ccccn2)c1)c1ccc(-n2cncn2)c([N+](=O)[O-])c1	-7.7*	i	i	i	i
Cc1ccc(C)c(NC(=S)NCc2ccc3c(c2)OCO3)c1	-7.2*	i	i	i	i
CC1(C)C(C=C(Cl)Cl)C1C(=O)Nc1ccc(S(=O)(=O)Nc2ncccn2)cc1 (stereo not drawn)	i	i	i	i	i
O=C(OC1CCCCC1=O)c1cccc(S(=O)(=O)N2CCCCC2)c1 (stereo not drawn)	i	i	i	i	i
CN(C)CCOC1c2ccccc2CSc2ccccc21 (stereo not drawn)	-8.9*	i	i	i	i
CCCCCCCCCCn1c2c(c(=N)c3c1CCC3)CCC2	-8.7*	i	i	i	-6.2*
NS(=O)(=O)c1ccc(CCNC(=O)C(=O)NCC2OCCN2S(=O)(=O)c2ccc(Cl)cc2)cc1 (stereo not drawn)	i	i	i	i	i
Cc1cc(C)c2sc(N(CCCN(C)C)C(=O)c3ccc(S(=O)(=O)N4CCc5ccccc5C4)cc3)nc2c1	i	i	i	i	-7.5*
CCOC(=O)c1cc(C#N)c(Oc2cccc(C(F)(F)F)c2)nc1-c1ccccc1	-7.8*	i	i	i	i
COc1ccc(/C=C2/SC(=O)N(CCNC(=O)C3COc4ccccc4O3)C2=O)cc1 (stereo not drawn)	i	i	i	i	i
COC(=O)C(=Cc1ccccc1[N+](=O)[O-])C(=O)OC	i	i	i	50*	i
c1ccc(Nc2nc(-c3ccccn3)cs2)cc1	i	i	i	i	i

Screens deposited in PubChem BioAssay by Johns Hopkins Ion Channel Center.
